Data set [1] deals with T1, Muscarinic acetylcholine receptor M4 (Homo sapiens, UniProt P08173).
T1 sequence (P08173 whole entry): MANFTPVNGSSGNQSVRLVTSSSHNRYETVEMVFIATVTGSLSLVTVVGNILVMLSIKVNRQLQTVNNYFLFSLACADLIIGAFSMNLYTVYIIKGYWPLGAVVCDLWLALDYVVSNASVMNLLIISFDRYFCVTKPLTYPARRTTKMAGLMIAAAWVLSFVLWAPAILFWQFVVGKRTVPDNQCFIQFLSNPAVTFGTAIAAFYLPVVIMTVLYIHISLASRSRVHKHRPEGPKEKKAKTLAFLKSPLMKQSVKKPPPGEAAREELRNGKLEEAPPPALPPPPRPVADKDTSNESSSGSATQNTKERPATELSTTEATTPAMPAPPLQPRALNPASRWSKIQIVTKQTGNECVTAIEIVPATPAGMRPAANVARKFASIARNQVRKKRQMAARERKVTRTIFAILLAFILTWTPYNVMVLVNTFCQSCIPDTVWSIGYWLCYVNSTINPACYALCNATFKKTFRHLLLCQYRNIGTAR
Put plainly: In vitro affinity is evaluated, using quinuclidynyl benzylate (QNB) radioligand in human cloned Muscarinic acetylcholine receptor M4. The method, boiled down:
(§1)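 Membranes from CHO cells transfected with human m2, m3 or m4 receptors, prepared in 50 mM Tris (pH 7.4 at 37 °C). Displacement of 0.1 nM [3H]QNB; nonspecific binding defined with atropine sulfate. Incubated to equilibrium at 37 °C, ended by rapid vacuum filtration.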

Data set [2] has as its target T2, Muscarinic acetylcholine receptor M2 (Homo sapiens, UniProt P08172).
T2 sequence (P08172 whole entry): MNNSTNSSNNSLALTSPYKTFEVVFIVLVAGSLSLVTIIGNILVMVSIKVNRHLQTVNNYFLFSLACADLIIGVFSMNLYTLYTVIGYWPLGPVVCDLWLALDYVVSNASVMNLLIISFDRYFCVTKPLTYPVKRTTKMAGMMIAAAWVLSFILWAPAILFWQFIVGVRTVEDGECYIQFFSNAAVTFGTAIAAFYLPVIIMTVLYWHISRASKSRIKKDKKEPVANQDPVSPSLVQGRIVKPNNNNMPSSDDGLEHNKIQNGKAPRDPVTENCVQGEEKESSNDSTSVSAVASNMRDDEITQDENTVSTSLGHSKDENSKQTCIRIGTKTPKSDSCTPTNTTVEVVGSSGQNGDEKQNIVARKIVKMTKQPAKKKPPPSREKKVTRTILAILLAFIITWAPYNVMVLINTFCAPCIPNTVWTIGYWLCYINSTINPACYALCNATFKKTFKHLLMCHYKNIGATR
Put plainly: In vitro affinity is evaluated, using quinuclidinyl benzilate (QNB) as radioligand in human cloned Muscarinic acetylcholine receptor M2. In outline:
as §1

In another data set the test system is Rattus norvegicus. Put plainly: Dose producing 50% fall in heart rate in anesthetized rats. The class given is functional. The method, boiled down:
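Male Hooded Lister rats (300-380 g) under urethane anaesthesia, 37 °C. Increasing iv doses via femoral vein at 45 min intervals. BP recorded from carotid artery; HR derived from the BP signal. Peak effect within 1 min, expressed as % of predose. Value is the dose giving a transient 50% fall in mean BP or HR; 95% confidence limits.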

The target of data set [3] is T3, Muscarinic acetylcholine receptor M1 (Homo sapiens, UniProt P11229).
T3 sequence (P11229 whole entry): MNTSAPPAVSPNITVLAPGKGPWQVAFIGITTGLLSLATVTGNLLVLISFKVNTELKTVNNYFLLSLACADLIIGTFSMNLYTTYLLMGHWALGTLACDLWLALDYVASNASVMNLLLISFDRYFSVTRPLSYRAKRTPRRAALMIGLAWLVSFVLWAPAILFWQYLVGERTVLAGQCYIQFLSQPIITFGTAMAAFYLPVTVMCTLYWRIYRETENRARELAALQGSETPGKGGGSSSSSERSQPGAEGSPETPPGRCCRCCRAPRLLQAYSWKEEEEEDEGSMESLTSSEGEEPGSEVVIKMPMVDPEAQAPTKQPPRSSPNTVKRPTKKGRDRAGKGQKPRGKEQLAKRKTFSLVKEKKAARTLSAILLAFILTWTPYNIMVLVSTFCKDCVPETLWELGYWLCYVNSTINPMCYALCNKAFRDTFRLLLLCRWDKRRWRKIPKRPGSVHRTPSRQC
Put plainly: In vitro affinity against human Muscarinic acetylcholine receptor M1 using quinuclidynyl benzylate (QNB).

The nature of data set [4]: Ratio of 50% fall in heart rate to that of […] slow wave activity in anesthetized rats. The class given is functional. The method, boiled down:
(§2)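 Same anaesthetized-rat dosing as above. Ratio of iv dose giving a transient 50% fall in BP (or HR) to the iv dose giving an arecoline-equivalent (0.32 mg/kg) change in hippocampal theta power.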

Data set [5] in a line: Partition coefficient is determined in octanol/buffer solution at pH 12. It is filed as physicochemical.
A short description of data set [6]: Ratio of 50% fall blood pressure to that of rhythmic slow wave activity in anesthetized rats. It is filed as functional. The method, boiled down: as §2
Data set [7] concerns the target Muscarinic acetylcholine receptor M3 (Homo sapiens, UniProt P20309). Description: In vitro affinity is evaluated, using quinuclidynyl benzylate (QNB)radioligand in human cloned Muscarinic acetylcholine receptor M3. The method, boiled down: as §1

The structures appear in SMILES notation. pIC50: −log10 of the molar value.

Sequence of Muscarinic acetylcholine receptor M3 (P20309 whole entry): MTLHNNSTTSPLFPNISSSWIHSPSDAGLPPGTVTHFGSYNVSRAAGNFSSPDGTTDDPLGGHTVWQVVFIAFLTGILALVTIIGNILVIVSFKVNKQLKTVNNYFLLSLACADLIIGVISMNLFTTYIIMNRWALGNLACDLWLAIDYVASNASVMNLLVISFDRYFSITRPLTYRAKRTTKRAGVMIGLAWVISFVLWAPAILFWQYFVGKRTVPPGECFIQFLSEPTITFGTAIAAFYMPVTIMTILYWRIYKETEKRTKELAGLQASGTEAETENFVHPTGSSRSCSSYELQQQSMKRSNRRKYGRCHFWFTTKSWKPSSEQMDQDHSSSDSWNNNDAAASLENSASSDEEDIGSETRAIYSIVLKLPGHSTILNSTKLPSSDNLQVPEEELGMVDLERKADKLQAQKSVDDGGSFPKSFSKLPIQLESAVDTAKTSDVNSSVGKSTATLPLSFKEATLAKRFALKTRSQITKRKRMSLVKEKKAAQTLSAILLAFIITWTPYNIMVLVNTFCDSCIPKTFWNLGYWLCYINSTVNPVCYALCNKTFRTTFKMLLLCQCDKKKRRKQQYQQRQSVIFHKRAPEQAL

For the molecule `CO/N=C(\C#N)C12CCCN(CC1)C2` (stereo not drawn), the pIC50 in data set [1] is 7.31; in data set [2], 7.51; in data set [3] it was 7.00; in data set [7], 7.55. The same molecule came in with an ED50 in the data set with Rattus norvegicus of 0.01 mg/kg. The Ratio in data set [4] is recorded as 2; in data set [6], 4. Moreover, the logD in data set [5] is 1.49.

Source of the values: ChEMBL document CHEMBL1130270, “Design of [R-(Z)]-(+)-alpha-(methoxyimino)-1-azabicyclo[2.2.2]octane-3-acetonitri le (SB 202026), a functionally selective azabicyclic muscarinic M1 agonist incorporating the N-methoxy imidoyl nitrile group as a novel ester bioisostere” (J Med Chem, 1997).
